# Assay results pooled from the literature.
# Protocols differ between the studies behind these lines.
# Target: MAP kinase-interacting serine/threonine-protein kinase 2 (MKNK2, Homo sapiens, UniProt Q9HBH9)
Structure (SMILES),test,setting,measurement,result
C#Cc1n[nH]c2c(-c3cn([C@@H](C)c4ccccc4)c(=O)[nH]c3=O)cc(F)cc12,"enzyme activity, inhibitor",0.1 µM,inhibition,-7.9%
COc1cc(Nc2ncc(F)c(Nc3ccc4c(n3)NC(=O)C(C)(C)O4)n2)cc(OC)c1OC,"binding, competition with immobilised ligand",10 µM,inhibition,100%
Cc1nn(C)cc1-c1nc2c(N3CCN(Cc4ccc(Cl)cc4)CC3)c(Cl)cnc2[nH]1,"binding, competition with immobilised ligand",1 µM,remaining binding,46%
Nc1ncc(-c2nc(N3CCOCC3)nc(N3CCOCC3)n2)c(C(F)F)n1,"binding, competition with immobilised ligand",10 µM,remaining binding,56%
CC(C)(C)c1cc(C=C(C#N)C#N)cc(Br)c1O,"enzyme activity, inhibitor",0.5 µM,remaining activity,100%
Cn1cncc1[C@](O)(COc1ccc(C#N)cc1-c1ccc(OC(F)(F)F)cc1)c1ccc(C#N)cc1,"cell-free assay, competition with immobilised ligand",1 µM,remaining binding,85%
C#Cc1n[nH]c2c(-c3cn(C(C)c4ccccn4)c(=O)[nH]c3=O)cc(F)cc12 (stereo not shown),"enzyme activity, inhibitor",1 µM,inhibition,9.9%
N#CC1(c2ccccn2)CCN(Cc2cc(C(=O)O)c(=O)n3ccccc23)CC1,"cell-free assay, competition with immobilised ligand",1 µM,remaining binding,85%
O=c1[nH]c2ccccc2n1C1CCN(Cc2ccc(-c3[nH]c4cc5ncnc5cc4nc3-c3ccccc3)cc2)CC1,cell-free assay,0.5 µM,remaining signal,98.7%
COc1ncccc1-c1cnn2ccc(N3CCN(C(=O)OC(C)C)CC3)nc12,"binding, competition with immobilised ligand",1 µM,remaining binding,100%
